These results are taken from PMC4861071 (Chemical communications (Cambridge, England), 2016).

Read-outs that look alike come from different tables or passages of the source.

The subject of assay [1] is human renal Caki-1 cancer cell line. The following applies: read-out: IC50 Caki-1; cisplatin dissolved in H2O; ref [24]; cited from earlier work.
The subject of assay [2] is non-tumorigenic human embryonic kidney cell lines HEK-293T. The settings on record: read-out: IC50 HEK-293T; cisplatin dissolved in H2O; ref [24]; cited from earlier work.
Assay [3] has as its system human renal Caki-1 cancer cell line. Put plainly: Cell viability. It is filed as cell-based. The settings on record: read-out: IC50 Caki-1; 72 h incubation; dissolved in 1% DMSO, diluted with water. Put shortly: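 Growth inhibition measured by BluePresto assay in human renal Caki-1 cancer cells, run in parallel with human colon HCT 116 and DLD1 cancer lines and non-tumorigenic HEK-293T cells. Cells were exposed to test compound for 72 h. Compounds were dissolved in 1% DMSO and diluted with water before addition to the culture medium. Cisplatin reference was dissolved in water.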

The subject of assay [4] is thioredoxin reductase (TrRx). In words: Thioredoxin reductase activity in treated Caki-1 cells. It is filed as cell-based, human. The following applies: 5 µM, 24 hour incubation. Put shortly: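 Caki-1 cells were incubated with 5 µM test compound or 0.1% DMSO vehicle for 5, 12 and 24 h. Endogenous thioredoxin reductase activity was then assayed in soluble whole-cell lysates. Percent inhibition is relative to vehicle-treated cells at 24 h.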

The test system of assay [5] is plasmid (pBR322) DNA. The following applies: cited from earlier work.

As a reminder, the IC50 is the midpoint of a concentration-inhibition curve. Consider `N.N.[Cl][Pt][Cl]` [cisplatin], for which the figures for the IC50 in assay [1] and in assay [2] were 29 ± 4.11 µM and 3.27 ± 0.13 µM, respectively.

For `CC(C)c1cccc(C(C)C)c1-n1ccn(-c2c(C(C)C)cccc2C(C)C)[c]1=[Au][Cl]` [compound 1, [(IPr)AuCl]], the IC50 in assay [3] worked out at 27.1 ± 2 µM. For the same compound, the “inhibition of thioredoxin reductase activity” value in assay [4] is recorded as 17%.

As to “[Ru(p-cymene)Cl2(η^1-dppm)] [compound 9]”, in assay [3], the IC50 worked out at 35.6 ± 3.7 µM. Moreover, the “inhibition of thioredoxin reductase activity” value in assay [4] amounted to 44%. Moreover, in assay [5] (ref [31]), the “interaction with plasmid DNA” value is “weakly reduced supercoiling in plasmid DNA”.

Regarding “[Ru(p-cymene)Cl2(μ-dppm)Au(IPr)]ClO4 [compound 13]”, in assay [3], the IC50 turned out to be 5.2 ± 0.9 µM. Further, the “inhibition of thioredoxin reductase activity” value in assay [4] is 63%.

With “[Ru(p-cymene)Cl2(μ-dppm)AuCl] [compound 7]”, in assay [5] (previously described compounds, ref [26]), the “interaction with plasmid (pBR322) DNA” value is “lack of interaction”.
